ChEMBL document CHEMBL4024777, “Discovery of LY3104607: A Potent and Selective G Protein-Coupled Receptor 40 (GPR40) Agonist with Optimized Pharmacokinetic Properties to Support Once Daily Oral Treatment in Patients with Type 2 Diabetes Mellitus” (J Med Chem, 2018)
Activity calls are given as the source filed them. The calls are words filed in the database; no cut-off is given here.

Columns and labels:
[1] = target: Free fatty acid receptor 1 (Homo sapiens, UniProt O14842); test: Agonist activity at human GPR40 receptor expressed in HEK293 cells assessed as increase in intracellular calcium flux after 2.5 hrs measured over 3 mins in presence of 0.1% serum albumin by calcium 4 dye-based FLIPR assay; assay type: functional, cell-based
Sequence of Free fatty acid receptor 1 (O14842 whole entry): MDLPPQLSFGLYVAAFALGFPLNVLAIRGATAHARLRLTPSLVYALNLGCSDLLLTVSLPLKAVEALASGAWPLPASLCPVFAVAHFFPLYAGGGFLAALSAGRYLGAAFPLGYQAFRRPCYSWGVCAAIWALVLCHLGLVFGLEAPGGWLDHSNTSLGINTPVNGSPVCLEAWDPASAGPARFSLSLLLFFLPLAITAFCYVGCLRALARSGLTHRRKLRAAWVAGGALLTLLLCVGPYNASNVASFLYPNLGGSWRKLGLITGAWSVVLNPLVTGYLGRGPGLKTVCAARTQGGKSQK

[2] = Half life in Sprague-Dawley rat at 1 mg/kg, po; assay type: ADME, organism-based; conditions: in vivo
[3] = Drug metabolism in dog hepatocytes assessed as metabolite-B formation; assay type: ADME, cell-based, Canis lupus familiaris, Hepatocyte
[4] = Dissociation constant, pKa of the compound; assay type: physicochemical
[5] = AUC (0 to 24 hrs) in Sprague-Dawley rat at 500 mg/kg, po; assay type: ADME, organism-based; parameters: dose 500 mg/kg, time < 24 hr, route oral; conditions: in vivo
[6] = Tmax in Sprague-Dawley rat at 1 mg/kg, po; assay type: ADME, organism-based; conditions: in vivo
Procedure, shortened: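 Fasted rats given oral doses of 1 mg/kg. […] Bioavailability is calculated against the 1 mg/kg IV group.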

[7] = Initial plasma concentration in Beagle dog at 1 mg/kg, iv; assay type: ADME, organism-based, Canis lupus familiaris
[8] = Cmax in Sprague-Dawley rat at 100 mg/kg, po; assay type: ADME, organism-based; parameters: dose 100 mg/kg, route oral; conditions: in vivo
[9] = target: Free fatty acid receptor 1 (Rattus norvegicus) (UniProt Q8K3T4); test: Agonist activity at GPR40 in Sprague-Dawley rat islets assessed as glucose-stimulated insulin secretion levels at 1 uM in presence of 11.2 mM glucose by ELISA (reference value: 6.24 ng/ml)
Sequence of Free fatty acid receptor 1 (Rattus norvegicus) (Q8K3T4 whole entry): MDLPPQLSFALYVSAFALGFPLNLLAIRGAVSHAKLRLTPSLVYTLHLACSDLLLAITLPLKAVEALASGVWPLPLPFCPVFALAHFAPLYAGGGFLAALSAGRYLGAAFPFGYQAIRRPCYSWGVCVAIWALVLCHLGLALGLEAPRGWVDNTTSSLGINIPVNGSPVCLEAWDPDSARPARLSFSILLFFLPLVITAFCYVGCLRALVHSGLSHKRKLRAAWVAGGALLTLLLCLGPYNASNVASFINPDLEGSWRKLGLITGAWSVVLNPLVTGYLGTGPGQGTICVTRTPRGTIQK

[10] = Metabolic stability in dog microsomes assessed as compound metabolized after 30 mins; assay type: ADME, Canis lupus familiaris, Microsome; conditions: read-out: Drug metabolism
Procedure, shortened: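 Compound incubated 30 min with liver microsomes from mouse, rat, dog or human. Percent of compound metabolized recorded, as mean (SEM, n).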

[11] = Cmax in Beagle dog at 30 mg/kg, po; assay type: ADME, organism-based, Canis lupus familiaris; parameters: dose 30 mg/kg, route oral; conditions: in vivo
[12] = Volume of distribution at steady state in Sprague-Dawley rat at 1 mg/kg, iv; assay type: ADME, organism-based; conditions: in vivo, read-out: Vdss
[13] = Intrinsic clearance in human microsomes; assay type: ADME, Microsome
[14] = Cmax in Sprague-Dawley rat at 10 mg/kg, po; assay type: ADME, organism-based; parameters: dose 10 mg/kg, route oral; conditions: in vivo
[15] = tested on: Rattus norvegicus; test: Antidiabetic activity in Zucker fa/fa rat assessed as reduction in blood glucose AUC at 1 to 10 mg/kg, po administered for 1 day followed by OGTT at 1 hr after compound dosing and measured 60 mins post glucose challenge by oral glucose tolerance test; assay type: functional, organism-based
Procedure, shortened: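 Male Zucker fa/fa rats, 10 weeks old, were dosed orally with 1, 3 or 10 mg/kg, alongside a reference GPR40 agonist as positive control. The OGTT was run 1 h after dosing with a 2 g/kg oral glucose load. Blood glucose was sampled at 0, 10, 20, 40 and 60 min, with the legend also listing 120 min. Glucose AUC was assessed on day 1.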

Which Activity [1] does the source give for `CC#C[C@@H](CC(=O)O)c1ccc(OCc2ccc3nc(-c4c(C)cccc4C)nn3c2)cc1` here?
Its Activity is “Active”.

What about the half-life [2] of the same molecule?
The half-life was 281 min.

And the Drug metabolism [3]?
The Drug metabolism was “Metabolite_Detected”.

What about the pKa [4] of the same molecule?
Its pKa is 4.3.

And the AUC(0-t) at 24 h [5]?
Its AUC(0-t) at 24 h is 4790 µg·h/mL.

What about the Tmax [6] of the same molecule?
The Tmax was 15 min.

What about the C0 [7] of the same molecule?
Its C0 is 8240 ng/mL.

What about the Cmax [8] of the same molecule?
Its Cmax is 208 µg/mL.

And the Activity [9]?
Its Activity is 17.1 ng/mL.

And the metabolised at 0.5 h [10]?
Its metabolised at 0.5 h is 5%.

And the Cmax [11]?
Its Cmax is 126 µg/mL.

What about the Vd [12] of the same molecule?
The Vd was 0.33 L/kg.

And the K [13]?
Its K is less than 0.0009 h⁻¹.

What about the Cmax [14] of the same molecule?
The Cmax was 23700 ng/mL.

And the Activity [15]?
The Activity was “Active”.
